Compound activity from PubChem BioAssay.
sPLA2-III inh: Inhibits HGIII-sPLA2 liposome hydrolysis, primary screen. 370,000 compounds, 0.56% hits. QFRET BODIPY PC-A2 liposome hydrolysis, fluorescence. inhibition, % at 12.2 µM. Q9NZ20;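 active = inhibition above mean plus 3 SD of compounds lying within the high and low control bounds, cut at about 19% in these data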;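 note: 0% = median of test compound wells and 100% = no enzyme DMSO wells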
Lipid droplet: hepatic lipid droplet formation modulation | inhibition, % at 6.5 µM | 240,000 compounds, 0.4% hits | AML12 mouse hepatocytes, oleate lipid droplets, BODIPY imaging | AID 1656;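 active = lipid droplet intensity inhibited by at least 50%, with more than 500 cells counted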
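material = mouse AML12 hepatocyte cell line, fixed after treatment | also added = 100 µM oleic acid challenge | doses = compound at 6.5 µM only | schedule = overnight exposure | technique = Image-based BODIPY and DAPI two-channel analysis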
NRP1-CendR mod: modulators of CendR peptide binding to human neuropilin-1; FAM-RPARPAR peptide binding to NRP-1, fluorescence polarization; AID 602438; O14786; inhibition, % at 25 µM; 360,000 compounds, 0.85% hits;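 active = inhibition or corrected inhibition above about 18%, plus a signal ratio from 0.5 to 1.5, limit read from the data, passing the limit was not always enough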
Target sequence (O14786 whole entry, looked up): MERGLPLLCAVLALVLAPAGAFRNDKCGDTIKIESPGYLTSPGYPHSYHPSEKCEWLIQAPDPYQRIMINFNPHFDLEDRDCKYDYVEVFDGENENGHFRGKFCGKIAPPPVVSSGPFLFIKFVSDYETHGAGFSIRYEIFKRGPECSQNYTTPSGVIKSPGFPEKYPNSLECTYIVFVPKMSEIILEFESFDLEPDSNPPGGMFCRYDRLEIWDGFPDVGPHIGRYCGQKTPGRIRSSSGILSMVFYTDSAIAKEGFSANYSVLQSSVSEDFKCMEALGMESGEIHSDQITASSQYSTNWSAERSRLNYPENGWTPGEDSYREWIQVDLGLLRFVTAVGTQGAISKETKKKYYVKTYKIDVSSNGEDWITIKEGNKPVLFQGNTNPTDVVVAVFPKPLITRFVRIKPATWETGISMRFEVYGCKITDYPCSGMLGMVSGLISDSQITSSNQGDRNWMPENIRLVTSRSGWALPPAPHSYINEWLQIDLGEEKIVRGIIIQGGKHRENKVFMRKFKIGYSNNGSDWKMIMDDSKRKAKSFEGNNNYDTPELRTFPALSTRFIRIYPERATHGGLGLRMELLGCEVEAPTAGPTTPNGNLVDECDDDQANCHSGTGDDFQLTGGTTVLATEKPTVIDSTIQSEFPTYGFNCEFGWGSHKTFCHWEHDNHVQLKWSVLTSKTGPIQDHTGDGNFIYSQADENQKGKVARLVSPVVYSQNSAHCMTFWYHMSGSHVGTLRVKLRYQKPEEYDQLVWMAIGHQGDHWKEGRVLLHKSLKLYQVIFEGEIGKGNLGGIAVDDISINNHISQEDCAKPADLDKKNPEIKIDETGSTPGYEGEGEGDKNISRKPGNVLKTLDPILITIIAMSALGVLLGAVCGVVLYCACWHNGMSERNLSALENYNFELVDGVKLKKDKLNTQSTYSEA
PfM18AAP inh: PfM18AAP enzyme inhibition. recombinant PfM18AAP, H-Glu-NHMec fluorogenic cleavage. inhibition, % at 7.35 µM. 290,000 compounds, 1.2% hits. AID 1822;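 active = inhibition above the campaign mean inhibition over all tested compounds plus 3 SD, cut at about 28% in these data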;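 note: 0% = plate median of test compound wells and 100% = 2 mM ZnCl2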
HTR2A ag: activates the mouse 5-HT2A serotonin receptor; P35363; activation, % at 7.6 µM; 360,000 compounds, 0.66% hits; CHO-K1 mHTR2A beta-arrestin complementation, luminescence; percent of 30 µM serotonin response; AID 624169;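 active = activation above a run cutoff, the mean activation of all tested compounds plus 3 SD, cut at about 14% in these data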;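 note: 0% = plate median of compound wells and 100% = 30 µM serotonin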
Arrestin-AP2 inh: inhibitors of human beta-arrestin and AP2 interaction; AID 504490; 340,000 compounds, 0.31% hits; FITC-arrestin peptide / GST-AP2 beads, flow cytometry; AP2 beta2 appendage carries R879A mutation; inhibition, % at 10 µM;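 active = inhibition above a set limit, near 3 SD of compounds lacking own fluorescence, cut at about 54% in these data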;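 note: plate controls were DMSO wells for no effect and 5 µM unlabelled arrestin peptide for full effect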
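Measured by: flow cytometry, FL1 (488/535 nm); Material: AP2 appendage R879A on GSH beads; Evaluation: percent response; Timing: pre-incubation 12 min, peptide binding 1 h, room temperature; Also added: 50 nM FITC-arrestin peptide; Medium: PBS with 0.05% Tween 20 and 0.1% BSA.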
Arr AP2 CP1: inhibitors of human beta-arrestin and AP2 interaction; shares compounds with Arrestin-AP2 inh; GST-AP2 beads, FITC arrestin peptide binding, flow cytometry; GST-fused beta2-adaptin appendage, R879A mutant; inhibition, % at 10 µM; 1,300 compounds, 2% hits;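 active = inhibition above a set limit, roughly 3 SD of non-fluorescent compound noise, cut at about 38% in these data; inactive = inhibition at or below that limit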;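 note: loss of bead fluorescence from 50 nM FITC arrestin peptide bound to appendage; 0% = negative control wells and 100% = excess unlabelled arrestin peptide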
GST GSH counter: counter-screen for beta-arrestin AP2 inhibitors: GST-GSH bead binding; shares compounds with Arrestin-AP2 inh; GST-fluorescein binding to GSH beads, fluorescence; inhibition, % at 10 µM; 1,300 compounds, 2% hits; AID 588338;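 active = inhibition above 50%, about 3 SD of the inhibition seen with non-fluorescent compounds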;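 note: fluorescein maleimide labelled GST captured on 4 micron glutathione beads; higher means more loss of bead fluorescence from quenching or blocked binding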
* hit, by the source's call; . = no result shown. In the library only some 3.3% were active in any assay of this set; here they are far more common.

SMILES	sPLA2-III inh	Lipid droplet	NRP1-CendR mod	PfM18AAP inh	HTR2A ag	Arrestin-AP2 inh	Arr AP2 CP1	GST GSH counter
O=C(Cc1ccccc1)N/N=C/c1ccc(OCC(=O)Nc2ccccc2)cc1	-3	30	-14	-1	-3	-5	.	.
COC[C@H]1CCCN1c1ccc2c(c1)O[C@@H](COCc1ccccc1)CN([C@@H](C)c1ccccc1)S2(=O)=O	-7	.	12	.	-4	.	.	.
COc1ccc(CCNC(=O)c2cc(S(=O)(=O)N3CCOCC3)ccc2N2CCCC2)cc1OC	8	.	4	.	8	-11	-11	2
Cc1ccc(-c2nc3cc(C)c(Br)c(C)n3c2CC(C)(C)C)cc1	-4	.	9	.	1	.	.	.
CC(C)CC(NC(=O)OCc1ccccc1)C(=O)NCC(=O)NCC(=O)OCc1ccccc1 (stereo not given)	-5	.	.	.	.	.	.	.
Cc1ccc(CCCNC(=O)C2CCC(=O)N(Cc3cccc(F)c3)C2)cc1 (stereo not given)	-3	-20	5	-3	1	8	-10	3
COc1ccc(CCC(=O)OCC(=O)NC2CCCC2)cc1OC	4	.	15	.	-1	.	.	.
O=C(NC[C@@H]1CCCO1)c1cccc2c1C(=O)c1ccc(Cl)cc1S2(=O)=O	8	.	1	.	0	-4	.	.
Cn1c(N)c(C(=O)COC(=O)CCC2CCCCC2)c(=O)n(C)c1=O	-8	2	-2	3	4	55*	2	6
COc1ccc(C2Nc3ccccc3C(=O)N2NS(C)(=O)=O)cc1OC (stereo not given)	-1	33	3	0	-2	71*	-2	1
O=C(CN1CCN(c2ccc(F)cc2)CC1)c1ccc(O)cc1O	4	-12	-10	18	-3	23	.	.
Nc1ccn([C@@H]2O[C@H](C(=O)N3CCN(C(=O)C(F)(F)F)CC3)[C@@H](O)[C@H]2O)c(=O)n1	-6	.	.	.	.	.	.	.
CN1/C(=C\C=C2/SC(=S)N(CC(=O)O)C2=O)C(C)(C)c2ccccc21	-183	22	136	-1	-1	-18	.	.
COc1ccc(N2CCN(C(=O)c3ccc(S(=O)(=O)NCc4ccco4)cc3)CC2)cc1	3	.	19	.	0	0	-5	-8
Nc1ccccc1Nc1cc(-c2ccccc2)nn1-c1ccccc1	16	10	3	5	-3	28	.	.
CN(c1ccccc1)c1nc(N)c(C#N)c(CC#N)c1C#N	-22	43	18	-4	0	62*	-11	-3
Cc1ccc(N(CCC#N)C(=O)COC(=O)c2ccccn2)cc1	2	13	-17	-6	4	69*	-6	-1
CCN1CCN(S(=O)(=O)c2ccc(OC)c(NC(=O)c3ccccc3)c2)CC1	6	3	8	-9	5	3	4	-2
C=CCSc1nnc(NC(=O)C2CC(=O)N(Cc3ccc(C)cc3)C2)s1 (stereo not given)	-4	.	-5	.	11	56*	-11	0
COc1ccc2c(c1)c1ccc3c(c1n2C)C(=O)C=CC3=O	9	4	3	5	-4	57*	33	3
C/C=C/c1ccccc1OCCCN1CCC(C(O)(c2ccccc2)c2ccccc2)CC1	-24	.	.	.	.	.	.	.
CC(=O)N/N=C\c1ccccc1OC/C=C/c1ccccc1	0	5	-1	-9	4	58*	-12	-5
CCC(=O)Nc1nc(C)c(-c2csc(Nc3cccc(C(=O)O)c3)n2)s1	-12	-10	-13	11	1	-1	.	.
COc1ccc(NC(=O)Nc2cc3oc4ccccc4c3cc2OC)cc1	0	.	-17	3	-7	1	-11	1
CCOc1ccccc1/C=C(\NC(=O)c1ccccc1)C(=O)NCCC(=O)O	8	-3	13	7	3	1	.	.
SMILES	sPLA2-III inh	Lipid droplet	NRP1-CendR mod	PfM18AAP inh	HTR2A ag	Arrestin-AP2 inh	Arr AP2 CP1	GST GSH counter
Cc1ccccc1CN1CCN(C(=O)c2ccc(S(=O)(=O)NCc3ccco3)cc2)CC1	-5	.	-2	.	-2	9	2	-1
CCCCOc1ccc(C(=O)OCC(=O)c2c(N)n(C)c(=O)n(C)c2=O)cc1	5	.	1	.	9	-8	-1	5
O=C(CSc1ncn[nH]1)c1ccco1	0	-15	18	23	2	0	.	.
CCN(CC)CCCN1C(=O)C2=C(C1=O)C1N(C)c3ccccc3[C@@]13C[C@@H](CO)N(C(=O)CCC(=O)OC)C3=N2 (stereo not given in full)	0	.	.	.	.	.	.	.
CCn1c(=O)n(CC)c2cc(N3CCCC3)c(NC(=O)c3ccc(OC)c(Br)c3)cc21	5	11	-4	26	-3	33	3	3
Cc1c(C(=O)NCc2ccco2)oc2ccc(Br)cc12	-17	.	-4	.	-7	43	.	.
CCc1ccc(OCC(=O)NNCC(=O)Nc2ccc(OC)cc2)cc1	5	.	-3	.	1	58*	-4	-8
CCOC(=O)c1ccc2c(c1)n(CC)c(/C=C/N(C)c1ccccc1)[n+]2CC	2	-60	1	3	2	-5	.	.
COCCN(C(=O)COC(=O)c1cc(C)n(-c2ccccc2)c1C)c1c(N)n(Cc2ccccc2)c(=O)[nH]c1=O	-1	.	-2	.	0	11	.	.
Cn1c(=O)n(C)c2cc(N3CCOCC3)c(NC(=O)c3cccc(Cl)c3)cc21	-1	11	7	-10	5	-12	1	2
Nc1ccc(Nc2ccccc2)c(Cl)c1	6	.	7	-47	2	71*	1	8
CC(C)Cn1c(N)c(C(=O)COC(=O)c2ccncc2)c(=O)n(C)c1=O	3	.	-3	-3	4	-6	-7	-4
O=C(/C=C(\Nc1cccc(F)c1)c1ccccc1)c1ccccc1	-1	.	.	.	.	.	.	.
Cn1c(=O)n(C)c2cc(N3CCOCC3)c(NC(=O)c3ccc(F)cc3)cc21	3	-4	3	0	-2	41	19	15
COc1cccc(NC(=O)c2cc(-c3ccc(C)o3)nc3ccccc23)c1	0	-3	-8	-59	-6	54*	-6	9
OC(c1ccc(F)cc1)c1nc(-c2cnc3ccccc3c2)cs1 (stereo not given)	-8	.	3	.	-1	.	.	.
CCN(C[C@H]1N[C@@](Cc2ccccc2)(C(=O)OC)[C@H]2C(=O)N(Cc3ccccc3)C(=O)[C@@H]12)C(=O)Nc1ccc(C(F)(F)F)cc1	-3	.	2	.	-3	-8	.	.
